Laboratory results as given in ChEMBL document CHEMBL4715736, “Identification of anticancer agents based on the thieno[2,3-b]pyridine and 1H-pyrazole molecular scaffolds” (2016).

Assays:
Type in all cases: functional
HCT-15 = test: Growth inhibition of human HCT-15 cells assessed as cell growth at 0.01 uM incubated for 48 hrs by sulforhodamine B assay relative to control; settings: read-out: Activity
NCI-H226 = test: Growth inhibition of human NCI-H226 cells assessed as cell growth at 1 uM incubated for 48 hrs by sulforhodamine B assay relative to control; settings: read-out: Activity
A549 = test: Growth inhibition of human A549/ATCC cells assessed as cell growth at 1 uM incubated for 48 hrs by sulforhodamine B assay relative to control; settings: read-out: Activity
How it was run: (§1)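 NCI Developmental Therapeutics Program NCI60 panel. Compounds that were active in the 10 µM one-dose screen went on to dose–response testing. Growth at each concentration is expressed relative to untreated control (100%). GI50 (concentration giving 50% of maximal inhibition of proliferation) and TGI (concentration giving total growth inhibition) were derived from the curves.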

NCI-H322M = test: Growth inhibition of human NCI-H322M cells assessed as cell growth at 0.1 uM incubated for 48 hrs by sulforhodamine B assay relative to control; settings: read-out: Activity
SF-539 = test: Growth inhibition of human SF-539 cells assessed as cell growth at 1 uM incubated for 48 hrs by sulforhodamine B assay relative to control; settings: read-out: Activity
SR [1] = test: Growth inhibition of human SR cells assessed as cell growth at 100 uM incubated for 48 hrs by sulforhodamine B assay relative to control; settings: read-out: Activity
MOLT-4 [2] = test: Growth inhibition of human MOLT-4 cells assessed as cell growth at 1 uM incubated for 48 hrs by sulforhodamine B assay relative to control; settings: read-out: Activity
OVCAR-3 = test: Growth inhibition of human OVCAR-3 cells assessed as cell growth at 1 uM incubated for 48 hrs by sulforhodamine B assay relative to control; settings: read-out: Activity
HCT-116 = test: Growth inhibition of human HCT-116 cells incubated for 48 hrs by sulforhodamine B assay
How it was run: (§2)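 NCI60 panel at the NCI Developmental Therapeutics Program. Only compounds active in the 10 µM screen went to dose-response testing. GI50, the concentration giving 50% of maximal inhibition of proliferation, and TGI, the concentration giving total growth inhibition, were derived from the dose-response curves.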

SF-295 = test: Growth inhibition of human SF-295 cells assessed as cell growth at 100 uM incubated for 48 hrs by sulforhodamine B assay relative to control; settings: read-out: Activity
SK-OV-3 = test: Growth inhibition of human SK-OV-3 cells assessed as cell growth at 1 uM incubated for 48 hrs by sulforhodamine B assay relative to control; settings: read-out: Activity
PC-3 [3] = test: Growth inhibition of human PC-3 cells assessed as cell growth at 1 uM incubated for 48 hrs by sulforhodamine B assay relative to control; settings: read-out: Activity
NCI-H522 [4] = test: Growth inhibition of human NCI-H522 cells assessed as cell growth at 0.01 uM incubated for 48 hrs by sulforhodamine B assay relative to control; settings: read-out: Activity
MCF7 [5] = test: Growth inhibition of human MCF7 cells assessed as cell growth at 1 uM incubated for 48 hrs by sulforhodamine B assay relative to control; settings: read-out: Activity
LOX IMVI [6] = test: Growth inhibition of human LOX IMVI cells assessed as cell growth at 0.01 uM incubated for 48 hrs by sulforhodamine B assay relative to control; settings: read-out: Activity
SR [7] = test: Growth inhibition of human SR cells assessed as cell growth at 0.1 uM incubated for 48 hrs by sulforhodamine B assay relative to control; settings: read-out: Activity
M14 = test: Growth inhibition of human M14 cells assessed as cell growth at 0.1 uM incubated for 48 hrs by sulforhodamine B assay relative to control; settings: read-out: Activity
MDA-MB-468 = test: Growth inhibition of human MDA-MB-468 cells incubated for 48 hrs by sulforhodamine B assay; how it was run: as §2
KM12 = test: Growth inhibition of human KM12 cells assessed as cell growth at 100 uM incubated for 48 hrs by sulforhodamine B assay relative to control; settings: read-out: Activity
LOX IMVI [8] = test: Growth inhibition of human LOX IMVI cells assessed as cell growth at 0.1 uM incubated for 48 hrs by sulforhodamine B assay relative to control; settings: read-out: Activity
T47D = test: Growth inhibition of human T47D cells incubated for 48 hrs by sulforhodamine B assay
How it was run: (§3)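 NCI DTP 60-line human tumour panel. Dose-response curves were run only for ligands active in the initial 10 µM screen. GI50 (concentration giving 50% of maximal inhibition of proliferation) and TGI (concentration giving total growth inhibition) were derived from these curves.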

Hs-578T = test: Growth inhibition of human Hs-578T cells assessed as cell growth at 100 uM incubated for 48 hrs by sulforhodamine B assay relative to control; settings: read-out: Activity
PC-3 [9] = test: Growth inhibition of human PC-3 cells assessed as cell growth at 0.1 uM incubated for 48 hrs by sulforhodamine B assay relative to control; settings: read-out: Activity
SNB-75 = test: Growth inhibition of human SNB-75 cells assessed as cell growth at 0.1 uM incubated for 48 hrs by sulforhodamine B assay relative to control; settings: read-out: Activity
HT-29 = test: Growth inhibition of human HT-29 cells assessed as cell growth at 1 uM incubated for 48 hrs by sulforhodamine B assay relative to control; settings: read-out: Activity
UO-31 = test: Growth inhibition of human UO-31 cells assessed as cell growth at 1 uM incubated for 48 hrs by sulforhodamine B assay relative to control; settings: read-out: Activity
MCF7 [10] = test: Growth inhibition of human MCF7 cells assessed as cell growth at 0.01 uM incubated for 48 hrs by sulforhodamine B assay relative to control; settings: read-out: Activity
NCI/ADR-RES = test: Growth inhibition of human NCI/ADR-RES cells incubated for 48 hrs by sulforhodamine B assay; how it was run: as §2
NCI-H23 = test: Growth inhibition of human NCI-H23 cells assessed as cell growth at 0.1 uM incubated for 48 hrs by sulforhodamine B assay relative to control; settings: read-out: Activity
MOLT-4 [11] = test: Growth inhibition of human MOLT-4 cells assessed as cell growth at 0.1 uM incubated for 48 hrs by sulforhodamine B assay relative to control; settings: read-out: Activity
SK-MEL-5 [12] = test: Growth inhibition of human SK-MEL-5 cells incubated for 48 hrs by sulforhodamine B assay; how it was run: as §3
CAKI-1 = test: Growth inhibition of human CAKI-1 cells incubated for 48 hrs by sulforhodamine B assay; how it was run: as §1
SK-MEL-5 [13] = test: Growth inhibition of human SK-MEL-5 cells assessed as cell growth at 0.01 uM incubated for 48 hrs by sulforhodamine B assay relative to control; settings: read-out: Activity
NCI-H522 [14] = test: Growth inhibition of human NCI-H522 cells incubated for 48 hrs by sulforhodamine B assay; how it was run: as §2
U-251 = test: Growth inhibition of human U-251 cells assessed as cell growth at 0.1 uM incubated for 48 hrs by sulforhodamine B assay relative to control; settings: read-out: Activity
[15] = read-out: LC50 (the source's name)

CN1CCc2nc3sc(C(N)=O)c(N)c3c(-c3cccs3)c2C1
growth at 0.01 µM (HCT-15): 103%
growth at 1 µM (NCI-H226): 88%
growth at 1 µM (A549): 91%
growth at 0.1 µM (NCI-H322M): 102%
growth at 1 µM (SF-539): 90%
growth at 100 µM (SR [1]): -19%
growth at 1 µM (MOLT-4 [2]): 85%
growth at 1 µM (OVCAR-3): 87%
GI50 (HCT-116): 2.31 µM
LC50 (concentration killing 50% of cells) (HCT-116): > 100 µM
TGI (HCT-116): > 100 µM
growth at 100 µM (SF-295): 4%
growth at 1 µM (SK-OV-3): 89%
growth at 1 µM (PC-3 [3]): 106%
growth at 0.01 µM (NCI-H522 [4]): 96%
growth at 1 µM (MCF7 [5]): 111%
growth at 0.01 µM (LOX IMVI [6]): 97%
growth at 0.1 µM (SR [7]): 96%
growth at 0.1 µM (M14): 111%
GI50 (MDA-MB-468): 1.75 µM
TGI (MDA-MB-468): 4.86 µM
CC50 (MDA-MB-468; [15]): 41.7 µM
growth at 100 µM (KM12): 2%
growth at 0.1 µM (LOX IMVI [8]): 83%
GI50 (T47D): 2.81 µM
TGI (T47D): > 100 µM
CC50 (T47D; [15]): > 100 µM
growth at 100 µM (Hs-578T): -13%
growth at 0.1 µM (PC-3 [9]): 110%
growth at 0.1 µM (SNB-75): 95%
growth at 1 µM (HT-29): 91%
growth at 1 µM (UO-31): 95%
growth at 0.01 µM (MCF7 [10]): 98%
GI50 (NCI/ADR-RES): 3.69 µM
TGI (NCI/ADR-RES): 98.8 µM
CC50 (NCI/ADR-RES; [15]): > 100 µM
growth at 0.1 µM (NCI-H23): 95%
growth at 0.1 µM (MOLT-4 [11]): 91%
GI50 (SK-MEL-5 [12]): 1.43 µM
LC50 (SK-MEL-5 [12]): > 100 µM
TGI (SK-MEL-5 [12]): 5.24 µM
GI50 (CAKI-1): 2.82 µM
TGI (CAKI-1): > 100 µM
CC50 (CAKI-1; [15]): > 100 µM
growth at 0.01 µM (SK-MEL-5 [13]): 96%
GI50 (NCI-H522 [14]): 2.91 µM
LC50 (NCI-H522 [14]): > 100 µM
TGI (NCI-H522 [14]): 17.8 µM
growth at 0.1 µM (U-251): 98%
